Measurements taken from ChEMBL document CHEMBL1156682, “Synthesis and antioxidant activity evaluation of new hexahydropyrimido[5,4-c]quinoline-2,5-diones and 2-thioxohexahydropyrimido[5,4-c]quinoline-5-ones obtained by Biginelli reaction in two steps” (Eur J Med Chem, 2008).

Legend:
Format in all cases: functional
[1] = system: Radical scavenging activity; assay: Antioxidant activity assessed as DPPH radical scavenging activity at 50 uM/L after 2 hrs
Method in brief: (§1)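 DPPH radical scavenging read as absorbance at 517 nm. %RSA = [(A_DPPH − A_S)/A_DPPH] × 100, where A_S is absorbance with compound added at a given level and A_DPPH is absorbance of DPPH solution alone. Mean of three independent samples per compound.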

[2] = system: Radical scavenging activity; assay: Antioxidant activity assessed as DPPH radical scavenging activity at 100 uM/L after 2 hrs; method in brief: as §1
[3] = system: Radical scavenging activity; assay: Antioxidant activity assessed as DPPH radical scavenging activity at 150 uM/L after 2 hrs; method in brief: as §1
[4] = system: Radical scavenging activity; assay: Antioxidant activity assessed as DPPH radical scavenging activity at 200 uM/L after 2 hrs; method in brief: as §1
[5] = system: Radical scavenging activity; assay: Antioxidant activity assessed as DPPH radical scavenging activity at 250 uM/L after 2 hrs; method in brief: as §1
[6] = Antioxidant activity assessed as hydroxyl radical scavenging activity at 20 uM/L after 2 hrs
Method in brief: (§2)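 Hydroxyl radical scavenging by benzoic acid hydroxylation, with OH· generated by Fenton reaction. Sample was mixed with phosphate buffer (pH 7.4, 0.1 mol), then H2O2 solution (10 mmol) was added, and the mixture was incubated at 37 °C for 2 h. Fluorescence of the hydroxylated benzoic acid was read at excitation 305 nm, emission 407 nm.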

[7] = Antioxidant activity assessed as hydroxyl radical scavenging activity at 50 uM/L after 2 hrs; method in brief: as §2
[8] = Antioxidant activity assessed as hydroxyl radical scavenging activity at 100 uM/L after 2 hrs; method in brief: as §2
[9] = Antioxidant activity assessed as hydroxyl radical scavenging activity at 150 uM/L after 2 hrs; method in brief: as §2
[10] = Antioxidant activity assessed as hydroxyl radical scavenging activity at 200 uM/L after 2 hrs; method in brief: as §2

Compound	Activity [1] [%]	Activity [2] [%]	Activity [3] [%]	Activity [4] [%]	Activity [5] [%]	Activity [6] [%]	Activity [7] [%]	Activity [8] [%]	Activity [9] [%]	Activity [10] [%]
CCN1C(=O)NC2C(=C1C)C(=O)Nc1ccccc12 (stereo not given)	3.4	4.8	6.7	9.1	10.5	58.1	70.9	81.1	86.5	89.1
CCN1C(=O)NC2C(=C1C)C(=O)Nc1cccc(F)c12 (stereo not given)	3	4.6	6	8.7	9.8	12.5	58.4	72.4	80.2	83.1
CC1=C2C(=O)Nc3c(Cl)cccc3C2NC(=O)N1C (stereo not given)	3.1	5.4	10.2	16.2	17.4	66	77.3	82.9	87.3	89.2
CC1=C2C(=O)Nc3cccc(Cl)c3C2NC(=S)N1C (stereo not given)	7.7	8.2	9.5	15.3	24.9	68	82.7	87.4	89.8	92.3
CC1=C2C(=O)Nc3ccccc3C2NC(=O)N1C (stereo not given)	2.5	6.6	9.1	9.8	12	58.4	71.8	80.8	83.7	89.7
CC1=C2C(=O)Nc3cccc(Cl)c3C2NC(=O)N1C (stereo not given)	1.5	2.1	5	5.4	7.6	67.1	72.8	80.9	83.2	83.3
CCN1C(=O)NC2C(=C1C)C(=O)Nc1c(Cl)cccc12 (stereo not given)	1.9	2.3	4.3	8.1	11.8	63.8	74.1	80.6	84.4	86.7
CC1=C2C(=O)Nc3ccccc3C2NC(=S)N1C (stereo not given)	4	8.2	14.1	17.9	26.2	56.3	69.4	77.2	82.3	88.2
CC1=C2C(=O)Nc3cccc(F)c3C2NC(=S)N1C (stereo not given)	3.3	8.6	12.4	17.4	25.4	70.6	78.8	80.2	81.5	83.3
CC1=C2C(=O)Nc3cc(Cl)ccc3C2NC(=S)N1C (stereo not given)	9.5	11.2	17.8	23.8	30.6	68.7	76.5	87.5	88.5	90.2
